For five molecules, Activity, inhibition and MIC results are on record in ChEMBL document CHEMBL3351960, “Lumazine peptides penilumamides B-D and the cyclic pentapeptide asperpeptide A from a gorgonian-derived Aspergillus sp. fungus” (2014).

Assay [1] relates to Salmonella enterica. The assay can be described thus: Antibacterial activity against Salmonella enterica. Format: functional, organism-based. The procedure, abridged:
(§1)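 Run by a previously published antibacterial method against a 10-strain panel, with ciprofloxacin as positive control.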

Assay [2] deals with K562. The assay can be described thus: Cytotoxicity against human K562 cells by MTT assay. Format: functional, cell-based. The procedure, abridged: (§2)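 K562 erythroleukemia and HL-60 promyelocytic leukemia cells were scored by MTT method, with adriamycin as positive control.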
Assay [3] deals with HL-60. The assay can be described thus: Cytotoxicity against human HL60 cells by MTT assay. It counts as functional, cell-based. The method, boiled down:
as §2
(Tetrazolium assays rely on reduction of a dye to a coloured formazan, in cell work by metabolically active cells.)

Assay [4] deals with Pseudomonas aeruginosa. The experiment in a line: Antibacterial activity against Pseudomonas aeruginosa. It counts as functional, organism-based. The procedure, abridged: as §1
Assay [5] has as its system A549. The assay can be described thus: Cytotoxicity against human A549 cells by SRB assay. It counts as functional, cell-based. The method, boiled down: (§3)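 A549 lung carcinoma, HCT-116 colorectal cancer and HeLa cervical carcinoma cells were scored by sulforhodamine B assay, with adriamycin as positive control.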
A general note: In SRB staining, fixed cells bind dye roughly in proportion to their protein.

Assay [6] relates to Bacillus cereus. The assay can be described thus: Antibacterial activity against Bacillus cereus. Format: functional. The procedure, abridged: as §1
Assay [7] deals with HeLa. The experiment in a line: Cytotoxicity against human HeLa cells by SRB assay. Format: functional, cell-based. The method, boiled down:
as §3

Assay [8] has as its system Pseudomonas putida. The assay can be described thus: Antibacterial activity against Pseudomonas putida. It counts as functional, organism-based. The procedure, abridged:
as §1

Assay [9] has as its system Staphylococcus epidermidis. The assay can be described thus: Antibacterial activity against Staphylococcus epidermidis. It counts as functional. The method, boiled down:
as §1

Assay [10] deals with Escherichia coli. The assay can be described thus: Antibacterial activity against Escherichia coli. It counts as functional, organism-based. The method, boiled down: as §1
Assay [11] deals with Acetylcholinesterase. The experiment in a line: Inhibition of AChE (unknown origin) by Ellman's method. Particulars: Homo sapiens.
Assay [12] relates to Kocuria rhizophila. The assay can be described thus: Antibacterial activity against Kocuria rhizophila. It counts as functional, organism-based. The procedure, abridged:
as §1

In assay [13] the test system is Vibrio parahaemolyticus. The experiment in a line: Antibacterial activity against Vibrio parahaemolyticus. Format: functional, organism-based. The procedure, abridged:
as §1

The subject of assay [14] is Human alphaherpesvirus 1. The assay can be described thus: Antiviral activity against HSV1. It counts as functional, organism-based. The procedure, abridged:
(§4)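 Tested against RSV and HSV-1 by established procedures, with ribavirin as positive control.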

Assay [15] concerns HCT-116. The assay can be described thus: Cytotoxicity against human HCT116 cells by SRB assay. Format: functional, cell-based. The method, boiled down:
as §3

The subject of assay [16] is Staphylococcus aureus. The assay can be described thus: Antibacterial activity against Staphylococcus aureus. Format: functional, organism-based. The method, boiled down:
as §1

Assay [17] relates to Respiratory syncytial virus. The experiment in a line: Antiviral activity against respiratory syncytial virus. Format: functional, organism-based. The procedure, abridged:
as §4

Assay [18] deals with Nocardia brasiliensis. The experiment in a line: Antibacterial activity against Nocardia brasiliensis. It counts as functional, organism-based. The procedure, abridged: as §1

As a reminder, the MIC is the least concentration at which growth counts as inhibited. Read a high MIC as weaker potency.

In brackets after ≈: the same amount, converted by molar mass. Activity calls are given as the source filed them. No cut-off for these calls is given here. *1 amine or outer side, *2 acyl side, *3 side chain or, on linkers, in order; H or OH if unused. Where a SMILES comes first, the peptide text is derived from it. [ ]: non-standard residue; d: D form. X1 = O=C(c1cc(O)ccc1N[*:1])[*:2]

As to `COC(=O)c1ccccc1NC(=O)[C@H](CCS(C)(=O)=O)NC(=O)c1cnc2c(n1)c(=O)n(C)c(=O)n2C`, the result in assay [1], in [2], in [3], in [4], in assay [5] and in assay [6] was inactive. Further, the result in assay [7], in assay [8], in assay [9], in [10], in [12] and in assay [13] was inactive. For the same molecule, the result in assay [14], in assay [15], in [16], in assay [17] and in [18] was inactive. In assay [11], the inhibition result was “inactive”.

Take `C[C@H](NC(=O)c1cnc2c(n1)c(=O)n(C)c(=O)n2C)C(=O)Nc1ccccc1C(N)=O`: the outcome in assay [1], in [2], in assay [3], in assay [4], in [5] and in assay [6] was inactive. For the same molecule, the result in [7], in assay [8], in assay [9], in assay [10], in [12] and in [13] was inactive. Besides, the outcome in assay [14], in [15], in assay [16], in [17] and in [18] was inactive. The inhibition result in assay [11] is “inactive”.

In the case of `COC(=O)c1ccccc1NC(=O)[C@H](CC[S+](C)[O-])NC(=O)c1cnc2c(n1)c(=O)n(C)c(=O)n2C` (some centres undefined), the result in [1], in assay [2], in assay [3], in assay [4], in assay [5] and in assay [6] was inactive. Further, the result in assay [7], in assay [8], in assay [9], in assay [10], in assay [12] and in [13] was inactive. In addition, the outcome in assay [14], in assay [15], in [16], in [17] and in [18] was inactive. The inhibition result in [11] is “inactive”.

For `C[C@@H]1NC(=O)[C@H](Cc2ccc(O)cc2)NC(=O)c2cc(O)ccc2NC(=O)[C@@H]2CCCN2C(=O)[C@H](C)NC1=O` (cyclo(AAP[X1]Y)), the MIC in assay [6] and in assay [9] was 12.5 µM (≈ 6.72 µg/mL) each time.

As for `COC(=O)c1ccccc1NC(=O)[C@H](CCSC)NC(=O)c1cnc2c(n1)c(=O)n(C)c(=O)n2C`, the outcome in [1], in assay [2], in assay [3], in assay [4], in assay [5] and in assay [6] was inactive. In addition, the result in assay [7], in assay [8], in assay [9], in assay [10], in assay [12] and in assay [13] was inactive. Further, the outcome in assay [14], in assay [15], in [16], in assay [17] and in assay [18] was inactive. The inhibition entry in assay [11] is “inactive”.
